# Compound activity as filed in PubChem.
# Only a selection was taken, and hits are over-represented in it overall.
# Myeloid diff MLP = myeloid differentiation induction; ER-HoxA9 myeloid progenitors, lysozyme-GFP differentiation, flow cytometry; calls only at 10 µM; hit rate 1% among 360,000;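 active = normalized GFP-positive differentiation at or above the plate's own cutoff, the solvent-only control mean plus 3 SD; inconclusive = no clear call, values can overlap the other calls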;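 also: cells exposed to compound for four days before flow analysis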
# ABCB6 inh 2 = blocks the human ABCB6 transporter. Q9NP58. K562-ABCB6 porphyrin accumulation, flow cytometry, 1 h; active compounds read low. fluorescence ratio to DMSO, % at 10 µM. hit rate 0.19% among 360,000. AID 602162;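 active = fluorescence ratio to DMSO below 75%, the collection mean minus 3 SD; inconclusive = too few cells collected in the well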;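 also: signal is porphyrin accumulated inside mitochondria; 100% equals median channel fluorescence of DMSO control wells; lower ratio means ABCB6 inhibition with less porphyrin fluorescence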
# Target sequence (Q9NP58 whole entry, looked up): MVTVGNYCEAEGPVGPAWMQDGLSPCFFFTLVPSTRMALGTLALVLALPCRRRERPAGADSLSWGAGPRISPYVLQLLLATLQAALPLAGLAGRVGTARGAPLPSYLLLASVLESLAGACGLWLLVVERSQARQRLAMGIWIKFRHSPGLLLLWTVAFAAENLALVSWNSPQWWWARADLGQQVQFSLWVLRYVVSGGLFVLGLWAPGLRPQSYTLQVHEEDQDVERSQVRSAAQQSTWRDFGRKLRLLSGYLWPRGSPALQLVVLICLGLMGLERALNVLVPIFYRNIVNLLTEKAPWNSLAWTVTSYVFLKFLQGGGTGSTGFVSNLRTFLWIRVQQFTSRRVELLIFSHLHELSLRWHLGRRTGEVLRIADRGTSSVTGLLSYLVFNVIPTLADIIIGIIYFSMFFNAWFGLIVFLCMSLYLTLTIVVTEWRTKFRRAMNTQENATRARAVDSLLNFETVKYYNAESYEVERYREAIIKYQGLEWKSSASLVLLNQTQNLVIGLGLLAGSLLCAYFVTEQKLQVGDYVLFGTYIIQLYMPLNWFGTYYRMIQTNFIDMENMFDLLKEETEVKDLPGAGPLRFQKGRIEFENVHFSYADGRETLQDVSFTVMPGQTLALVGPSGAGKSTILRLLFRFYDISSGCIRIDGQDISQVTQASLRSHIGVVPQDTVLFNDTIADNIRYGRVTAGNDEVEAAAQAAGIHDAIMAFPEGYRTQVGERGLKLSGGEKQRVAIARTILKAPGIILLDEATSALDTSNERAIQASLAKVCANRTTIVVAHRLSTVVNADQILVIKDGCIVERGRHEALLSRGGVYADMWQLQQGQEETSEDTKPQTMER
# XiGFP reactiv = activators of X-chromosome reactivation in mouse fibroblasts; XiGFP mouse fibroblasts, % GFP-positive cells imaging, 3 d; cells co-treated with 5-aza-dC sensitizer; scaled so ellipticine positive control = 100%; activation, % at 7.58 µM; hit rate 0.055% among 360,000;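 active = mean normalized replicate activation at least 10% and every replicate at or above 10%; inconclusive = only one of the two criteria met; inactive = mean below 10% and not all replicates reach 10%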;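 also: 0% = median of on-plate neutral control wells and 100% = ellipticine 6 µM median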
#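 System: 68-5-11 XiGFP fibroblast line | Buffer or medium: DMEM containing 5-aza-dC | Compound: Single point | Times: Compounds 3 days, fix/stain 15 min at room temperature | Benchmarks: Positive control ellipticine, 6 µM final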
# Starred values were filed as active, the others as inactive; i = inactive; ? = inconclusive; nt = no result shown; + = active, no number.
SMILES,Myeloid diff MLP,ABCB6 inh 2,XiGFP reactiv
Cc1cccc(Nc2nc(N)nc(-c3oc4ccccc4c3C)n2)c1,+,97,0
Cc1ccc2[nH]c(C)c(/C=C/c3cc[n+](C)cc3)c2c1,?,i,45*
O=C(CCc1nnc2ccc(NCc3ccco3)nn12)N1CCN(c2ccccc2F)CC1,?,98,0
Cc1c(NC(=S)/C=C2\N(C)c3ccccc3C2(C)C)c(=O)n(-c2ccccc2)n1C,+,208,nt
CCOc1ccccc1OCCCCCc1c(C)n[nH]c1C,+,104,nt
C[C@H]1CN([C@@H](C)CO)S(=O)(=O)c2ccc(-c3ccc(C(=O)N(C)C)cc3)cc2O[C@H]1CN(C)C(=O)C1CCC1,nt,nt,-1
COc1ccc2c3c(n(C)c2c1)[C@H](CO)N(C(=O)c1cccnc1)CC31CCN(C(=O)c2cccnc2)CC1,nt,nt,0
COc1ccc(S(=O)(=O)Nc2ccc3c(c2)C(=O)N([C@@H](C)CO)C[C@H](C)[C@@H](CN(C)S(C)(=O)=O)O3)cc1,nt,nt,0
CC(C)CC(c1nnnn1C1CCCCC1)N1CCN(C(=O)c2ccco2)CC1 (stereo not given),?,96,0
NNC(=O)c1ccc(Oc2cc(Cl)cc(Cl)c2)o1,+,93,0
CSc1ccc(S(=O)(=O)Nc2ccc3c(c2)OCCO3)cc1,+,95,0
COc1ccc2c3c([nH]c2c1)[C@H](CO)N(C(=O)C1CCC1)CC31CCN(C)CC1,nt,nt,0
COc1ccc(NC(=O)N2C[C@@H](O)COC[C@H]3O[C@@H](CC(=O)N4CCN(C)CC4)CC[C@@H]32)cc1,nt,nt,0
CN(C)CCCNC(=O)[C@@H]1[C@@H](CO)[C@@H]2Cn3c(ccc(-c4cccc(F)c4)c3=O)[C@H]1N2,nt,nt,0
O=C(NCC(c1ccco1)N1CCc2ccccc2C1)c1ccc(Cl)c([N+](=O)[O-])c1 (stereo not given),i,96,0
CC(/C=C/c1ccc(N(C)C)cc1)=N\N=C(/N)SC1CC(=O)N(c2ccc(C(=O)O)cc2)C1=O (stereo not given),+,108,0
CC(C)CNC(=O)C(=O)NNC(=O)C1CCCCC1,i,102,nt
N#Cc1ccc(-c2ccc(Cl)cc2)nc1SCC(=O)c1cccc(Cl)c1,+,142,nt
Cc1noc(C)c1NC(=O)N(C)C[C@@H]1Oc2ccc(NC(=O)CCCCCC(=O)Nc3ccccc3N)cc2C(=O)N([C@@H](C)CO)C[C@@H]1C,nt,nt,0
O=C(C[C@@H]1CC[C@@H]2[C@H](COC[C@@H](O)CN2S(=O)(=O)c2ccc(Cl)cc2)O1)NCCN1CCCC1,nt,nt,0
CCOC(=O)c1cc2nc(Nc3ccc(OC)cc3)sc2s1,+,134,nt
c1ccc(-c2csc3ncnc(NCC4COc5ccccc5O4)c23)cc1 (stereo not given),i,89,0
COc1ccc(CCNC(=O)COc2ncnc3cc([N+](=O)[O-])ccc23)cc1,i,102,0
NNC(=O)COc1ccc(F)cc1,i,100,0
C[C@H](CO)N1C[C@H](C)[C@@H](CN(C)S(=O)(=O)c2ccc(F)cc2)Oc2c(NC(=O)CCCCCC(=O)Nc3ccccc3N)cccc2C1=O,nt,nt,0
SMILES,Myeloid diff MLP,ABCB6 inh 2,XiGFP reactiv
COc1ccc(S(=O)(=O)N2CC(C(=O)O)Oc3ccc(Cl)cc32)cc1 (stereo not given),+,285,0
O=C(c1ccc([N+](=O)[O-])s1)N1CCCc2ccccc21,+,94,0
COc1cccc(NC(=O)N2CC(=O)N3[C@H](CO)[C@H](c4ccc(Br)cc4)[C@@H]3C2)c1,nt,nt,0
Cc1ccc(NC(=O)[C@H](Cc2c[nH]c3ccccc23)NC(=O)[C@@H]2Cc3ccccc3CN2)c(C)c1,+,98,nt
CN1/C(=C\C(=O)c2cccnc2)C(C)(C)c2ccccc21,i,105,0
O=C(Cc1ccccc1)NCCSCc1ccco1,i,105,nt
O=C(c1ccco1)N1CCN(c2ncnc3scc(-c4ccccc4)c23)CC1,i,93,nt
CCOC(=O)c1cc(-c2ccccc2)sc1NC(=O)C(C)(C)C,i,108,nt
COCC(=O)N(C)C[C@H]1N[C@@](Cc2ccccc2)(C(=O)OC)[C@H]2C(=O)N(Cc3ccccc3)C(=O)[C@@H]12,i,97,0
COCC#Cc1cnc2c(c1)C(=O)N([C@@H](C)CO)C[C@@H](C)[C@H](CN(C)C(=O)c1cccnc1)O2,nt,nt,-1
COc1ccc(-c2sc3ccc(OC)cc3c2C#Cc2cncn2C)cc1,+,99,0
COc1cc2c3c(c1)C(C)CC(C)(C)N3C(=O)C2=O (stereo not given),i,105,0
CCOCCn1c(CN(Cc2ccccc2)Cc2ccccc2)nc2c1c(=O)n(C)c(=O)n2C,?,91,0
C[C@@H]1CN([C@H](C)CO)C(=O)c2ccccc2-c2ccccc2CO[C@H]1CN(C)C(=O)Nc1ccc2c(c1)OCO2,nt,nt,1
COc1ccc(-n2nc(C(=O)c3cccs3)cc(-c3nc4ccccc4[nH]3)c2=N)cc1,+,98,nt
C/C=C/c1cnc2c(c1)C(=O)N([C@@H](C)CO)C[C@@H](C)[C@@H](CN(C)C(=O)C1CCC1)O2,nt,nt,-1
N=c1n(CCN2CCCCC2)c2ccccc2n1CC(=O)c1cccc([N+](=O)[O-])c1,+,94,0
CO[C@@H]1CN(C)C(=O)c2cc(NC(=O)C3CCOCC3)ccc2OC[C@@H](C)N(C(=O)C2CCOCC2)C[C@H]1C,nt,nt,1
Cc1cc(N/N=C/c2ccc([N+](=O)[O-])o2)nc2ccccc12,+,556,43*
CSc1nsc(/C=C/Nc2ccc(C)cc2)c1C#N,+,nt,nt
CCCNC(=O)[C@@H]1[C@@H](CO)[C@@H]2Cn3c(cccc3=O)[C@@H]2N1CC1CCCC1,nt,nt,0
Cc1cc(C)c(S(=O)(=O)Nc2ccc3c4c(cccc24)CC3)c(C)c1,?,125,nt
CC#CCN1c2ccccc2[C@]23C[C@@H](C(=O)OC)N(C(=O)C4CCC4)C2=NC(C(=O)OC)=C(C(=O)OC)[C@H]13,i,105,0
CCn1cc(C(=O)NCC(OC)OC)c(=O)c2cc(S(=O)(=O)N3CCC(C)CC3)ccc21,+,102,0
CNC[C@@H]1OCCCC[C@H](C)Oc2ccc(NC(=O)c3ccccc3)cc2C(=O)N([C@H](C)CO)C[C@@H]1C,nt,nt,0
SMILES,Myeloid diff MLP,ABCB6 inh 2,XiGFP reactiv
COc1ccc(NC(=O)N[C@@H]2CC[C@@H](CCNC(=O)c3cc(Cl)cc(Cl)c3)O[C@H]2CO)cc1,nt,nt,-1
CCOC(=O)c1c(NC(=O)C(C)OC(=O)C2=COCCO2)sc2c1CCCC2 (stereo not given),i,96,nt
C[C@@H]1CCCCO[C@@H](CN(C)C(=O)c2ccccc2)[C@H](C)CN([C@@H](C)CO)C(=O)c2cc(NC(=O)CCCN(C)C)ccc2O1,nt,nt,0
O=C(C[C@H]1CC[C@H](NC(=O)C2CC2)[C@H](CO)O1)NCc1ccncc1,nt,nt,-1
CCOC(=O)c1cnc2c(C)cccc2c1NCc1ccco1,+,101,nt
Cc1ccc(NC(=S)NCC23C=CC(O2)C2C(=O)N(c4ccc(C)cc4)C(=O)C23)cc1 (stereo not given),i,95,0
